Measured values collected from several papers.
Lines come from different studies, so protocols differ.
Target: Phosphatidylinositol 4,5-bisphosphate 3-kinase catalytic subunit gamma isoform (PIK3CG, Homo sapiens, UniProt P48736)

COc1cc(-c2cc(-c3ccc(N4CCNCC4)cc3)cnc2C)cc(OC)c1OC — inhibition (enzyme activity, inhibitor; 1 µM): 11%
Nc1ncnc2occ(-c3ccc(NC(=O)Nc4cc(C(F)(F)F)ccc4F)cc3)c12 — remaining signal (cell-free assay, inhibitor; 20 µM): 54%
CCCS(=O)(=O)Nc1ccc(F)c(C(=O)c2c[nH]c3ncc(-c4ccc(Cl)cc4)cc23)c1F — inhibition (enzyme activity, inhibitor; 1 µM): < 10%
CS(=O)(=O)Nc1cc(-c2ccc3ncnc(Nc4ccc(F)c(Cl)c4)c3c2)cnc1Cl — inhibition (enzyme activity, inhibitor, FRET; 10 µM): 90 to 100%
CS(=O)(=O)c1cc(C2(NC(=O)c3cncc4c3cnn4-c3ccc(F)cc3)CC2)ccn1 — remaining binding (cell-free assay, competition with immobilised ligand; 1 µM): 82%
O=S(=O)(Nc1cc(Sc2ncn[nH]2)c(O)c2ccccc12)c1ccc(-c2ccccc2)cc1 — remaining activity (enzyme activity, inhibitor; 1 µM): ≥ 75%
Cc1cc(-n2nc(Cc3cc(F)cc(C(F)(F)F)c3)nc2C)ccc1C(N)=O — remaining binding (cell-free assay, competition with immobilised ligand; 1 µM): 79%
Cc1ccc(C(=O)NCc2ccsc2)cc1C#Cc1cn(C(C)C)c2ncnc(N)c12 — activity vs control (enzyme activity, inhibitor; 1 µM): 96%
C[C@@H]1CN(c2cc(-c3nn(C)c4ccc(OC5(C)CC5)cc34)ncn2)C[C@H](C)O1 — remaining binding (cell-free assay, competition with immobilised ligand; 1 µM): 100%
CC(C)CCn1c(SCC(=O)Nc2ccccc2C(F)(F)F)nc2nccnc2c1=O — inhibition (enzyme activity, inhibitor; 10 µM): < 20%
CCc1ccccc1C(=O)Nc1n[nH]c2c(C)c(F)c(C3C(C#N)=C(C)N(C)C(C)=C3C#N)cc12 — remaining binding (cell-free assay, competition with immobilised ligand; 1 µM): 100%
O=C(CSc1nc2nccnc2c(=O)n1CCc1ccccc1)Nc1ccccc1 — inhibition (enzyme activity, inhibitor; 10 µM): < 20%
